# In ChEMBL document CHEMBL3596197, “Synthesis, topoisomerase I and II inhibitory activity, cytotoxicity, and structure-activity relationship study of 2-phenyl- or hydroxylated 2-phenyl-4-aryl-5H-indeno[1,2-b]pyridines” (Bioorg Med Chem, 2015):
# Counter-ions that a name gives are not always drawn.
# What was measured:
# [1] = biological target: T1, DNA topoisomerase 1 (Homo sapiens) (UniProt P11387); assay: Inhibition of human recombinant DNA topoisomerse 1 using pBR322 as substrate assessed as inhibition of conversion of supercoiled pBR322 to relaxed form at 100 uM after 30 mins by ethidium bromide staining-based electrophoresis analysis
# T1 sequence (whole entry): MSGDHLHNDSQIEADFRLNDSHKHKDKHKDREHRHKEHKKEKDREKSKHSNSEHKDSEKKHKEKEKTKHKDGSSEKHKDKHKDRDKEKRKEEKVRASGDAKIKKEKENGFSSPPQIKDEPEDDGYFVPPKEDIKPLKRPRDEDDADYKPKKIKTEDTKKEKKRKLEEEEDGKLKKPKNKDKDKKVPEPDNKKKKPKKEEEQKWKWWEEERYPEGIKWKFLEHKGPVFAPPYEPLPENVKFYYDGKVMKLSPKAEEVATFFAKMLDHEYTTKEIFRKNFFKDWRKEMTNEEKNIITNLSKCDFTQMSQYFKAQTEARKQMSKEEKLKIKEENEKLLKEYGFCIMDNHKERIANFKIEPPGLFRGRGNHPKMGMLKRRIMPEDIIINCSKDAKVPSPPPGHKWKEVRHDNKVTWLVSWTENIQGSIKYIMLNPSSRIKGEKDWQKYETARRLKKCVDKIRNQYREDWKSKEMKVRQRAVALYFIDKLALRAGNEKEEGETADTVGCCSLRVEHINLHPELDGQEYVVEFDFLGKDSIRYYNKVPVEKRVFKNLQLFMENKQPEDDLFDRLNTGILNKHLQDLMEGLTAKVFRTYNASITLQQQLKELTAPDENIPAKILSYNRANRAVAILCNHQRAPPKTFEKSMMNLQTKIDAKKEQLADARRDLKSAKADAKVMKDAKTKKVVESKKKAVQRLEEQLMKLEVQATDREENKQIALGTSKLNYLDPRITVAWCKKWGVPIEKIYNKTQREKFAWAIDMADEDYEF
# Procedure, shortened: (§1)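 Relaxation of supercoiled pBR322 (100 ng) by 1 unit recombinant human topo I. Run at 37 °C for 30 min in 10 mM Tris-HCl pH 7.9, 150 mM NaCl, 0.1% BSA, 1 mM spermidine, 5% glycerol. Compounds from 20 mM DMSO stocks. Stopped with sarcosyl, then 1% agarose gel at 15 V for 7 h in TAE. Ethidium bromide stain, UV imaging, bands quantitated.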
# [2] = tested on: HeLa; assay: Cytotoxicity against human HeLa cells incubated from day 2 to day 4 by CCK8 assay; type: functional, cell-based
# Procedure, shortened: (§2)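 Cells seeded at 2~4 × 10^4 per well and grown overnight in medium with 10% FBS at 37 °C, 5% CO2. Day 2: FBS starvation 4 h, then medium with graded compound concentrations. Day 4: CCK-8 added for 4 h more, absorbance read at 450 nm. IC50 from four-parameter logistic fit. Mean ± S.D. of three experiments run in triplicate.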
# [3] = biological target: DNA topoisomerase 2-alpha (Homo sapiens) (UniProt P11388); assay: Inhibition of human recombinant DNA topoisomerse 2 alpha using pBR322 as substrate assessed as inhibition of conversion of supercoiled pBR322 to relaxed form at 100 uM after 30 mins by ethidium bromide staining-based electrophoresis analysis
# Procedure, shortened: (§3)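 Supercoiled pBR322 (200 ng) with 1 unit human topo IIα, 30 min at 30 °C. Buffer: 10 mM Tris-HCl pH 7.9, 50 mM NaCl, 5 mM MgCl2, 1 mM EDTA, 1 mM ATP, 15 μg/mL BSA. Stopped with EDTA. 1% agarose gel at 25 V for 4 h in TAE, ethidium bromide stain, supercoiled DNA quantitated under UV.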
# [4] = tested on: HCT-15; assay: Cytotoxicity against human HCT15 cells incubated from day 2 to day 4 by CCK8 assay; type: functional, cell-based; procedure, shortened: as §2
# [5] = biological target: T1, DNA topoisomerase 1 (Homo sapiens); assay: Inhibition of human recombinant DNA topoisomerse 1 using pBR322 as substrate assessed as inhibition of conversion of supercoiled pBR322 to relaxed form at 20 uM after 30 mins by ethidium bromide staining-based electrophoresis analysis; procedure, shortened: as §1
# [6] = tested on: T47D; assay: Cytotoxicity against human T47D cells incubated from day 2 to day 4 by CCK8 assay; type: functional, cell-based; procedure, shortened: as §2
# [7] = tested on: DU-145; assay: Cytotoxicity against human DU145 cells incubated from day 2 to day 4 by CCK8 assay; type: functional, cell-based; procedure, shortened: as §2
# [8] = biological target: DNA topoisomerase 2-alpha (Homo sapiens) (UniProt P11388); assay: Inhibition of human recombinant DNA topoisomerse 2 alpha using pBR322 as substrate assessed as inhibition of conversion of supercoiled pBR322 to relaxed form at 20 uM after 30 mins by ethidium bromide staining-based electrophoresis analysis; procedure, shortened: as §3
# DNA topoisomerase 2-alpha (Homo sapiens), sequence (P11388 whole entry): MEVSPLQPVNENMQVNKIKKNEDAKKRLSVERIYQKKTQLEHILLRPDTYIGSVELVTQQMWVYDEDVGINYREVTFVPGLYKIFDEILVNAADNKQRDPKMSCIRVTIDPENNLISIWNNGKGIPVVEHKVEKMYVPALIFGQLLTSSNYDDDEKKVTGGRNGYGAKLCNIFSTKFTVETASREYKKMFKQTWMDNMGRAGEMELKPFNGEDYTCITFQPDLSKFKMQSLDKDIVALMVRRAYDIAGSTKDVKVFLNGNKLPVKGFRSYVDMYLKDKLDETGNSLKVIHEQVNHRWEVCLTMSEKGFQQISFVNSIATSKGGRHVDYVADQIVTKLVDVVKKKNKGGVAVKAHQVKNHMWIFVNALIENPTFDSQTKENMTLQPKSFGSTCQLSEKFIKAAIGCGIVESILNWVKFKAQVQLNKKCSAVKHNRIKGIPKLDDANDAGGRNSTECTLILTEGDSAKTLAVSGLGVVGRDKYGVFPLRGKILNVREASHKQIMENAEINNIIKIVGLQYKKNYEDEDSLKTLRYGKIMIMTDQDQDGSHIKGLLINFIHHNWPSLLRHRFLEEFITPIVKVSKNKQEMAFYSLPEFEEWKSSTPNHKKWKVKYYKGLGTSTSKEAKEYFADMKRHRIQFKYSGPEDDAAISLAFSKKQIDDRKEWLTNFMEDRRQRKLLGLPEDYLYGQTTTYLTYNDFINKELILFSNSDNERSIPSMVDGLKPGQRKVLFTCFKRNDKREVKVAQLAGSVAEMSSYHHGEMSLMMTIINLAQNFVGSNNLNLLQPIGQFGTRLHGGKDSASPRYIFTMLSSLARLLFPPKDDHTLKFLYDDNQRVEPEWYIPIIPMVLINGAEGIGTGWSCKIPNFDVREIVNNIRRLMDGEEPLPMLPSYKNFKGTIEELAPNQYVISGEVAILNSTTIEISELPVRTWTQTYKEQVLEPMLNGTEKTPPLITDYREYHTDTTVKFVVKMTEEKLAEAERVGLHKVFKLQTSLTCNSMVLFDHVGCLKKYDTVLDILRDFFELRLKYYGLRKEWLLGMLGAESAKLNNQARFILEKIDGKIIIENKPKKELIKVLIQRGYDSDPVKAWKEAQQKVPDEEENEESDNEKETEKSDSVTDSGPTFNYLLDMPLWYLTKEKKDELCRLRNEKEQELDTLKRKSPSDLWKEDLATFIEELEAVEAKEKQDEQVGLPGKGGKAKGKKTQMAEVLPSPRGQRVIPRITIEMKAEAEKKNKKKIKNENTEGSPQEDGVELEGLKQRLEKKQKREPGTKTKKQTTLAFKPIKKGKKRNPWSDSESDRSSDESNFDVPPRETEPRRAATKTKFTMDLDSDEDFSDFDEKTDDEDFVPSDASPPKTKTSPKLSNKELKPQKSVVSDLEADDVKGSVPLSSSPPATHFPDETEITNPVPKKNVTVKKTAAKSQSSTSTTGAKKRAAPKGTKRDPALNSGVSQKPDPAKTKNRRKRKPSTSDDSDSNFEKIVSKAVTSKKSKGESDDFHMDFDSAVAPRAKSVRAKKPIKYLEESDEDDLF
Structure (SMILES),inhibition [1],IC50 [2],inhibition [3],IC50 [4],inhibition [5],IC50 [6],IC50 [7],inhibition [8]
Oc1ccccc1-c1cc(-c2ccncc2)c2c(n1)-c1ccccc1C2,68.7%,> 50 µM,5.1%,> 50 µM,2.3%,> 50 µM,39.6 µM,–
Oc1ccc(-c2cc(-c3ccoc3)c3c(n2)-c2ccccc2C3)cc1,63.5%,> 50 µM,40.4%,> 50 µM,0%,> 50 µM,> 50 µM,36.9%
Oc1ccccc1-c1cc(-c2cccnc2)c2c(n1)-c1ccccc1C2,70.9%,> 50 µM,3.5%,> 50 µM,3.8%,> 50 µM,> 50 µM,–
COc1cccc2c1C(=O)c1c(O)c3c(c(O)c1C2=O)C[C@@](O)(C(=O)CO)C[C@@H]3O[C@H]1C[C@H](N)[C@H](O)[C@H](C)O1 [DOXORUBICIN HYDROCHLORIDE],–,–,–,–,–,–,1.02 µM,–
Oc1ccccc1-c1cc(-c2ccccn2)c2c(n1)-c1ccccc1C2,52.8%,> 50 µM,9.1%,> 50 µM,4.9%,> 50 µM,> 50 µM,–
Oc1ccccc1-c1cc(-c2ccoc2)c2c(n1)-c1ccccc1C2,50.6%,> 50 µM,51.7%,> 50 µM,0.5%,> 50 µM,> 50 µM,39.2%
c1ccc(-c2cc(-c3ccccn3)c3c(n2)-c2ccccc2C3)cc1,3.6%,18.7 µM,16.4%,> 50 µM,–,44.5 µM,13.2 µM,–
Oc1ccc(-c2cc(-c3cccnc3)c3c(n2)-c2ccccc2C3)cc1,59.7%,> 50 µM,28.3%,> 50 µM,2.4%,> 50 µM,> 50 µM,–
Oc1ccc(-c2cc(-c3ccccn3)c3c(n2)-c2ccccc2C3)cc1,61.2%,> 50 µM,18.2%,> 50 µM,4.7%,> 50 µM,> 50 µM,–
Oc1ccccc1-c1cc(-c2ccco2)c2c(n1)-c1ccccc1C2,58.3%,> 50 µM,11.7%,> 50 µM,2.4%,> 50 µM,> 50 µM,–
c1ccc(-c2cc(-c3ccsc3)c3c(n2)-c2ccccc2C3)cc1,3.4%,29.8 µM,16.7%,31.4 µM,–,> 50 µM,1.62 µM,–
Oc1cccc(-c2cc(-c3ccco3)c3c(n2)-c2ccccc2C3)c1,59.7%,3.66 µM,78.2%,1.59 µM,5.5%,6.74 µM,4.38 µM,44.5%
Oc1cccc(-c2cc(-c3cccnc3)c3c(n2)-c2ccccc2C3)c1,68.5%,4.67 µM,50.6%,> 50 µM,1.7%,> 50 µM,> 50 µM,30.6%
CC[C@@]1(O)C(=O)OCc2c1cc1n(c2=O)Cc2cc3ccccc3nc2-1 [CAMPTOTHECIN],–,0.41 µM,–,0.52 µM,–,0.31 µM,–,–
c1ccc(-c2cc(-c3ccoc3)c3c(n2)-c2ccccc2C3)cc1,0%,23.8 µM,19.6%,1.52 µM,–,35.3 µM,46.5 µM,15.1%
c1ccc(-c2cc(-c3ccco3)c3c(n2)-c2ccccc2C3)cc1,73%,1.42 µM,44.5%,11.2 µM,8.7%,10.6 µM,5 µM,25.9%
Oc1cccc(-c2cc(-c3cccs3)c3c(n2)-c2ccccc2C3)c1,55.6%,1.47 µM,72.2%,2.32 µM,0%,4.07 µM,4.38 µM,32%
Oc1ccccc1-c1cc(-c2ccsc2)c2c(n1)-c1ccccc1C2,87.8%,> 50 µM,46.8%,> 50 µM,0%,> 50 µM,36.5 µM,23.2%
Oc1ccc(-c2cc(-c3ccncc3)c3c(n2)-c2ccccc2C3)cc1,72.4%,> 50 µM,27.1%,> 50 µM,0.7%,> 50 µM,> 50 µM,–
c1ccc(-c2cc(-c3cccnc3)c3c(n2)-c2ccccc2C3)cc1,4.1%,> 50 µM,–,> 50 µM,–,> 50 µM,> 50 µM,–
Oc1cccc(-c2cc(-c3ccoc3)c3c(n2)-c2ccccc2C3)c1,69.2%,0.94 µM,56.2%,> 50 µM,0%,> 50 µM,28.9 µM,19.3%
Oc1ccc(-c2cc(-c3ccsc3)c3c(n2)-c2ccccc2C3)cc1,90.1%,> 50 µM,36.9%,> 50 µM,0%,> 50 µM,> 50 µM,0%
Oc1cccc(-c2cc(-c3ccsc3)c3c(n2)-c2ccccc2C3)c1,76.9%,1.74 µM,77.2%,6.73 µM,0%,0.94 µM,2.3 µM,37%
Oc1cccc(-c2cc(-c3ccccn3)c3c(n2)-c2ccccc2C3)c1,5.9%,3.09 µM,48.5%,> 50 µM,–,> 50 µM,> 50 µM,19.7%
COc1cc([C@@H]2c3cc4c(cc3[C@@H](O[C@@H]3O[C@@H]5CO[C@@H](C)O[C@H]5[C@H](O)[C@H]3O)[C@H]3COC(=O)[C@H]23)OCO4)cc(OC)c1O [ETOPOSIDE],–,–,–,–,–,0.7 µM,–,–
Oc1ccc(-c2cc(-c3cccs3)c3c(n2)-c2ccccc2C3)cc1,69.1%,> 50 µM,40.1%,> 50 µM,0%,> 50 µM,> 50 µM,21.4%
c1ccc(-c2cc(-c3cccs3)c3c(n2)-c2ccccc2C3)cc1,3.7%,30.8 µM,16.8%,> 50 µM,–,26.7 µM,9.34 µM,–
Oc1ccc(-c2cc(-c3ccco3)c3c(n2)-c2ccccc2C3)cc1,54.8%,> 50 µM,59.9%,> 50 µM,2.7%,> 50 µM,> 50 µM,44.2%
c1ccc(-c2cc(-c3ccncc3)c3c(n2)-c2ccccc2C3)cc1,3.3%,> 50 µM,–,> 50 µM,–,> 50 µM,> 50 µM,–
Oc1cccc(-c2cc(-c3ccncc3)c3c(n2)-c2ccccc2C3)c1,49.8%,> 50 µM,8.4%,> 50 µM,1.5%,> 50 µM,> 50 µM,–
